Structures can show the parent of a compound that is named as a salt.
What was measured:
5-HT5A receptor = 5-HT5A receptor (Homo sapiens, UniProt P47898); test: Radioligand binding competition, 5-HT5A
histamine H2 receptor = histamine H2 receptor (Homo sapiens, UniProt P25021); test: Radioligand binding competition, histamine H2
Adrenergic α2A = Adrenergic α2A (Homo sapiens, UniProt P08913); test: Radioligand competition, adrenergic α2A; format: binding; details: Ki
Adrenergic α2C = Adrenergic α2C (Homo sapiens, UniProt P18825); test: Radioligand competition, adrenergic α2C; format: binding
Adrenergic α2C, sequence (P18825 whole entry): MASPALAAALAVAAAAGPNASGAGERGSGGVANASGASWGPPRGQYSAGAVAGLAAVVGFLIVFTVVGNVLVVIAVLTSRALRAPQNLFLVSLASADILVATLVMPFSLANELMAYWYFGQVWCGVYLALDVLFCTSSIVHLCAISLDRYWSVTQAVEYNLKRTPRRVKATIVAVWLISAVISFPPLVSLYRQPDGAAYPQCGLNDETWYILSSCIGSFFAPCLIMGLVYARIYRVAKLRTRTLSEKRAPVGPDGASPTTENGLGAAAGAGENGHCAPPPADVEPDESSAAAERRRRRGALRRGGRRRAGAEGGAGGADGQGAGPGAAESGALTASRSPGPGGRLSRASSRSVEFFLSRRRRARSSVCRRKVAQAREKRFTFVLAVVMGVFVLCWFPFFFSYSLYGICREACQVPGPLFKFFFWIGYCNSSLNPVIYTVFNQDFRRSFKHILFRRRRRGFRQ

sodium channel (Site 2) = test: Target panel binding, sodium channel
[1] = target: calcium channels of N type (Homo sapiens, UniProt Q00975); test: Target panel binding, calcium channel N type
5-HT2B receptor = 5-HT2B receptor (Homo sapiens, UniProt P41595); test: Intracellular Ca2+ mobilization in HEK 297 cells expressing 5-HT2B; format: cell-based
5-HT2B receptor, sequence (P41595 whole entry): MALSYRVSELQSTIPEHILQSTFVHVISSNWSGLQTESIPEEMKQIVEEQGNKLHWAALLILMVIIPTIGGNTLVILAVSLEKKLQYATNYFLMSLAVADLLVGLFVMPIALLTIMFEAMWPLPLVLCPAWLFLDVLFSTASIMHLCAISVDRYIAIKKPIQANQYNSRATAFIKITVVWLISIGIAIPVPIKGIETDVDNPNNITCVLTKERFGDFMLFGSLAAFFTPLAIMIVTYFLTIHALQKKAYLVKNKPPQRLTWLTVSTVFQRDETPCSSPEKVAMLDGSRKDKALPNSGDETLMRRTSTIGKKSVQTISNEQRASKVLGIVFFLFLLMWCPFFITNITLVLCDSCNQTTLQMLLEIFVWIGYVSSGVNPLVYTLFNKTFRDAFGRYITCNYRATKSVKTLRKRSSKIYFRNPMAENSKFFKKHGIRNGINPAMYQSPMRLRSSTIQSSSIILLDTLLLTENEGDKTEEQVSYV

[2] = Stability in murine blood plasma; format: in vitro ADME, mouse; details: 30-min incubation, room temperature
P-glycoprotein = P-glycoprotein (Homo sapiens, UniProt P08183); test: Pgp-Glo ATPase assay; format: biochemical
P-glycoprotein, sequence (P08183 whole entry): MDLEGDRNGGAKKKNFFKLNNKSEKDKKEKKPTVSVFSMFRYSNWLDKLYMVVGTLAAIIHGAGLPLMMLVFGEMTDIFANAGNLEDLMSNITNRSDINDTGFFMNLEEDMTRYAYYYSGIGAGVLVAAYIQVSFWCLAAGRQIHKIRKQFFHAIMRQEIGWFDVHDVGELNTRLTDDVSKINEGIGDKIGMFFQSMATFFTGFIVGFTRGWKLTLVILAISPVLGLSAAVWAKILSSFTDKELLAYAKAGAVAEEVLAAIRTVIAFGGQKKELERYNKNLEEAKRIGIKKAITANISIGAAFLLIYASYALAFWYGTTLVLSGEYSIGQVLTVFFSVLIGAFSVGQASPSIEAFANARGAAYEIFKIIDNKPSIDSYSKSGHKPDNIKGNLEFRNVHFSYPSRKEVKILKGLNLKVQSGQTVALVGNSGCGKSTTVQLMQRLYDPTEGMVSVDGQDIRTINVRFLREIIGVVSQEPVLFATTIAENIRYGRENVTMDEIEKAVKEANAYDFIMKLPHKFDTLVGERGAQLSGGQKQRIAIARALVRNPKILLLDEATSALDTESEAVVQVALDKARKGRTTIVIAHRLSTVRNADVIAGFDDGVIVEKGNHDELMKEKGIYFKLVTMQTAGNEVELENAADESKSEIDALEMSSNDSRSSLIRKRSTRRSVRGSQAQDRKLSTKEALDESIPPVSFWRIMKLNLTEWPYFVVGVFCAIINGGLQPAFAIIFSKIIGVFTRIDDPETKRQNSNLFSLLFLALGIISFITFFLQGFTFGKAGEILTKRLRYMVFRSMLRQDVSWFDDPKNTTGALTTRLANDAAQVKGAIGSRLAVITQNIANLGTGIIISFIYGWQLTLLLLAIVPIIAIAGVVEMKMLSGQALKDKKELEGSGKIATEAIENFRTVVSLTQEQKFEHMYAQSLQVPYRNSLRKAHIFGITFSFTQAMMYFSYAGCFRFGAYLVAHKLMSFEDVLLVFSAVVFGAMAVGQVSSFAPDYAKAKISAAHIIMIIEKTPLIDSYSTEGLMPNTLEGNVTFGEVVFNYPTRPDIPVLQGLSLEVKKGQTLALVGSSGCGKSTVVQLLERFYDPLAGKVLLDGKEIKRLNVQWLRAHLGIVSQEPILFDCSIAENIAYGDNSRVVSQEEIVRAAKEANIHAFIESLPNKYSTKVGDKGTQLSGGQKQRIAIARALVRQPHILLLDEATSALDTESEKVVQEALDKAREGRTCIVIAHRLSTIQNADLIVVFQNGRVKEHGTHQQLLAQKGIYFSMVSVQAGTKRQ
Outline: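 P-glycoprotein ATPase activity was measured with the Pgp-Glo assay system per the manufacturer's protocol. Orthovanadate-sensitive activity was determined in the presence of test compound.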

[3] = Metabolism in human microsomes; format: in vitro ADME; details: for Remaining quantity: HLM
[4] = Metabolism in rat liver S9 fraction; format: in vitro ADME; details: for half-life at 1 µM / half-life at 2 µM: rat, liver S9 fraction
[5] = Biodistribution of [3H]AVN-101 in rat organs; format: in vivo, Wistar rats; details: for concentration in Blood / concentration in Brain / concentration in Heart / concentration in Kidneys / concentration in Liver / concentration in Lungs / concentration in Spleen: [3H] label; for accumulation in brain higher than in blood: 4 h
male BALB/c mice [6] = test: Elevated Plus-Maze; format: in vivo; details: IP; Buspirone 5 mg/kg; M2 0.05, 0.5, 1.0, 5.0 mg/kg
Outline: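 Elevated plus-maze in mice. Read-outs were open/closed arm time ratio, open/closed visit ratio, defecations and total visits. Each treated group was compared with the placebo group by Student t-test.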

BALB/c mice = test: Open Field test; format: in vivo; details: IP; Lorazepam 0.05 mg/kg, AVN-101 0.2 mg/kg
Outline: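 Male BALB/c mice received lorazepam 30 min or test compound 5 min before testing; controls received saline, with at least 8 per group. Time in the central zone was recorded during a 10-min exploration. Comparison with the control group used ANOVA with Fisher LSD.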

male Long Evans rats = test: Geller-Seifter conflict test; format: in vivo; details: IV, 5 min before test
Outline: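 Male Long Evans rats were food-deprived for 24 h, with at least 5 per group. Test compound was given IV via tail vein 5 min before testing. The test ran two 30-min sessions, unpunished and punished (conflict), with lever presses counted. Results were expressed as relative change versus the vehicle group.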

male BALB/c mice [7] = test: Passive avoidance, scopolamine-induced amnesia, mice; format: in vivo
male adult SHK mice = test: 14 days toxicity, mice; format: in vivo; details: 5 mg/kg PO daily
Outline: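 Mice randomly assigned to a vehicle group or a 5 mg/kg group.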

Wistar rats = test: 180 days toxicity, rats; format: in vivo
hKv4.3-hKCh1P2.2 (Ito) = hKv4.3-hKCh1P2.2 (Ito) (Homo sapiens, UniProt Q9UK17); test: Cardiac channel inhibition, Ito; format: cell-based
hKv4.3-hKCh1P2.2 (Ito), sequence (Q9UK17 whole entry): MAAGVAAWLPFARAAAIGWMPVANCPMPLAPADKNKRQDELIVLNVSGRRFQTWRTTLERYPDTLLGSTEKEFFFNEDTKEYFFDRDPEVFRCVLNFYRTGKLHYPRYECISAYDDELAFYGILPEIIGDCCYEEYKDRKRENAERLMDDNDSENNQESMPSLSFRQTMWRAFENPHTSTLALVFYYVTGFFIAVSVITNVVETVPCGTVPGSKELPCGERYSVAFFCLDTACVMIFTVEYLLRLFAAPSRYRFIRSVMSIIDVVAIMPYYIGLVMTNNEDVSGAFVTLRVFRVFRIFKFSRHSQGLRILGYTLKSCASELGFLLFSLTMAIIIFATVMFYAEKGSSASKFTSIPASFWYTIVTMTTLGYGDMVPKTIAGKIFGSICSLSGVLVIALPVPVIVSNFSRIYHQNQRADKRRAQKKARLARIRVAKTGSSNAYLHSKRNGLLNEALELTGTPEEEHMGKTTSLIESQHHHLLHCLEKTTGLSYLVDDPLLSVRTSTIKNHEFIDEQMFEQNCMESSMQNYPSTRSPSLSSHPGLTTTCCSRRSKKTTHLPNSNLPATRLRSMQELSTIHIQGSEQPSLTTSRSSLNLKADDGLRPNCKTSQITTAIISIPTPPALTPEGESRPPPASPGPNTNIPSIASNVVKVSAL

[8] = Phase I pharmacokinetics, single PO dose; format: in vivo, human; details: human, blood, po
5-HT2C receptor = target: T1, 5-HT2C receptor (Homo sapiens, UniProt P28335); details: Table 2; cited from earlier work
T1 sequence (P28335 33-458): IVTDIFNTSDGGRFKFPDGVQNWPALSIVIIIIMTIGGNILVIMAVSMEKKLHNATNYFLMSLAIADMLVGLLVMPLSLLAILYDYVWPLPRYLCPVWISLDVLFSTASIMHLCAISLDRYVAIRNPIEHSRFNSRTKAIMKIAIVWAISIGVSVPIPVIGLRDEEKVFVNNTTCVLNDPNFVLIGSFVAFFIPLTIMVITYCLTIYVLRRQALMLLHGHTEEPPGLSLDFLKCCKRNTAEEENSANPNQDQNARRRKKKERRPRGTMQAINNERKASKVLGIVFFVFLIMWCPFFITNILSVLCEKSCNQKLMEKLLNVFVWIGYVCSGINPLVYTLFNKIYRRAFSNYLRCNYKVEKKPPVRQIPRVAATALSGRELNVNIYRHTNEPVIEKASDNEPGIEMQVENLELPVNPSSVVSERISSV

histamine H2 receptor, sequence (P25021 whole entry): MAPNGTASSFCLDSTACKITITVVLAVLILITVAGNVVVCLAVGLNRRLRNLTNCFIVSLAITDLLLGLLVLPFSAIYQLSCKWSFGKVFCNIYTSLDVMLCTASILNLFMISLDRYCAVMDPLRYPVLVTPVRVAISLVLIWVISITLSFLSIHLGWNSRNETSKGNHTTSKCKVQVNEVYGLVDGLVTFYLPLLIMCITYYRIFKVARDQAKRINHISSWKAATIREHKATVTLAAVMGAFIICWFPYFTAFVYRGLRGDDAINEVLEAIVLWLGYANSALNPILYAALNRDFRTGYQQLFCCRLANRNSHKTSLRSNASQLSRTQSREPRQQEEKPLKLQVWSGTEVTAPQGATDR
5-HT5A receptor, sequence (P47898 whole entry): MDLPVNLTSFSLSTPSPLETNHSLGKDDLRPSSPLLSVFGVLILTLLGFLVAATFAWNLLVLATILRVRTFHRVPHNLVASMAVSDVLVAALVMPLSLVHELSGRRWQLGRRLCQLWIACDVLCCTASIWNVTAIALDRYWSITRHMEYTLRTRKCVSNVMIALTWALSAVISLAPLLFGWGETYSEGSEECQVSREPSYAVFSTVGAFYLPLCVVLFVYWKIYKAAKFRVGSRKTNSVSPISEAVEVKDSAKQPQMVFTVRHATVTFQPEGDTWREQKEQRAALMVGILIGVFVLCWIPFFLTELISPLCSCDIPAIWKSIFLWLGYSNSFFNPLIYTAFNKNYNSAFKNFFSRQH
Adrenergic α2A, sequence (P08913 whole entry): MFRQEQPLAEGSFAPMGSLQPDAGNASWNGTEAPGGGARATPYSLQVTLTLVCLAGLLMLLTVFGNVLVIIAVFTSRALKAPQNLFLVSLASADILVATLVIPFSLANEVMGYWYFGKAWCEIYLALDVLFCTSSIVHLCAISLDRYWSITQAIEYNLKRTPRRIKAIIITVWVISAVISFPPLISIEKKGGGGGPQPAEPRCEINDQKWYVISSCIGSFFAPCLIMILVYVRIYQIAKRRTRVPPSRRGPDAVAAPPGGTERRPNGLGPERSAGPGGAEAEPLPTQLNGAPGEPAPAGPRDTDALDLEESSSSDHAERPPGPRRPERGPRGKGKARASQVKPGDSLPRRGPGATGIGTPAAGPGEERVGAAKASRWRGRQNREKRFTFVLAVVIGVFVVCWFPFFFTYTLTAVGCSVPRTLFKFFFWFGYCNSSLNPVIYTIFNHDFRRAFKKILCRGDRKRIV

SMILES: Cc1ccc2c(c1)c1c(n2CCc2ccccc2)CCN(C)C1 [AVN-101, 2,8-dimethyl-5-penethyl-2,3,4,5-tetra-hydro-1h-pyrido[[4,3-B]]indole hydrochloride]
- Ki (5-HT5A receptor): 20.8 nM
- Ki (histamine H2 receptor): 89 nM
- Ki (Adrenergic α2A): 0.41 to 3.6 nM
- Ki (Adrenergic α2C): 0.41 to 3.6 nM
- binding (sodium channel (Site 2)): does not bind
- binding [1]: does not bind
- agonistic activity (intracellular free Ca2+) (5-HT2B receptor; AVN-101 alone, 10μM): lacked intrinsic agonistic activity
- blockade of α methyl-serotonin-induced Ca2+ spike (5-HT2B receptor; αMet5-HT 5μM, AVN-101 10μM): effectively blocking
- residual amount of original compound [2]: 16%
- EC50 (P-glycoprotein): ~50000 nM
- effect on Pgp ATP-ase activity (P-glycoprotein; orthovanadate-sensitive ATPase): strong activation
- k el ([3]; 1μM): 0.335
- original AVN-101 consumed ([3]; 2μM, 30-min incubation): 57%
- Remaining quantity ([3]; AVN-101 1 μM, 7.9 min): 3.0%
- Remaining quantity ([3]; AVN-101 1 μM, 30 min): 2%
- Remaining quantity ([3]; AVN-101 2 μM, 7.9 min): 40.0%
- Remaining quantity ([3]; AVN-101 2 μM, 30 min): 43%
- half-life at 1 µM ([3]; human, liver microsomes): 2.07 min
- microsomal CLint at 1 µM ([3]; human, liver microsomes): 335 µL/min/mg
- metabolism with UDPGA only ([4]; phase 2 co-factor UDPGA only): no metabolism
- half-life at 1 µM ([4]; T1/2, +NADPH+UDPGA): 0.96 min
- half-life at 2 µM ([4]; T1/2, +NADPH+UDPGA): 2.34 min
- half-life at 1 µM ([4]; T1/2, +NADPH): 1.22 min
- half-life at 2 µM ([4]; T1/2, +NADPH): 2.36 min
- concentration in Blood ([5]; 4 h after IV 5 mg/kg): 360 ± 10 ng/mL
- concentration in Brain ([5]; 4 h after IV 5 mg/kg): 9440 ± 360 ng/mL
- concentration in Heart ([5]; 4 h after IV 5 mg/kg): 9240 ± 230 ng/mL
- concentration in Kidneys ([5]; 4 h after IV 5 mg/kg): 6500 ± 200 ng/mL
- concentration in Liver ([5]; 4 h after IV 5 mg/kg): 5300 ± 160 ng/mL
- concentration in Lungs ([5]; 4 h after IV 5 mg/kg): 8960 ± 110 ng/mL
- concentration in Spleen ([5]; 4 h after IV 5 mg/kg): 5940 ± 150 ng/mL
- concentration in Blood ([5]; 4 h after PO 10 mg/kg): 460 ± 10 ng/mL
- concentration in Brain ([5]; 4 h after PO 10 mg/kg): 6240 ± 240 ng/mL
- concentration in Heart ([5]; 4 h after PO 10 mg/kg): 3280 ± 150 ng/mL
- concentration in Kidneys ([5]; 4 h after PO 10 mg/kg): 4700 ± 220 ng/mL
- concentration in Liver ([5]; 4 h after PO 10 mg/kg): 3780 ± 130 ng/mL
- concentration in Lungs ([5]; 4 h after PO 10 mg/kg): 3200 ± 230 ng/mL
- concentration in Spleen ([5]; 4 h after PO 10 mg/kg): 3740 ± 150 ng/mL
- accumulation in brain higher than in blood ([5]; IV): 26 fold
- accumulation in brain higher than in blood ([5]; PO): 13 fold
- IV/PO, normalized, Kidneys ([5]; normalized by dose): 2.77
- IV/PO, normalized, Spleen ([5]; normalized by dose): 3.18
- Organ bioavailability, Blood ([5]; rat, in vivo): 63.9%
- Organ bioavailability, Brain ([5]; rat, in vivo): 33.0%
- Organ bioavailability, Heart ([5]; rat, in vivo): 17.7%
- Organ bioavailability, Kidneys ([5]; rat, in vivo): 36.2%
- Organ bioavailability, Liver ([5]; rat, in vivo): 35.6%
- Organ bioavailability, Lungs ([5]; rat, in vivo): 17.9%
- Organ bioavailability, Spleen ([5]; rat, in vivo): 31.5%
- anxiolytic effect (open/closed arm time and visits, defecations) (male BALB/c mice [6]): clear anxiolytic effects
- time spent in the central area (BALB/c mice): significant anxiolytic effect
- activity during unpunished rewards session (male Long Evans rats): no effect observed
- activity during punished conflict rewards session (male Long Evans rats; compared to vehicle): significantly increased
- reversal of scopolamine-induced amnesia vs comparators (male BALB/c mice [7]; AVN-101 5 mg/kg IP): equal to or more effective than either memantine or tacrine
- lowest dose with preventative effect on scopolamine-induced amnesic parameters (male BALB/c mice [7]; IP, scopolamine 0.3 mg/kg): 0.02 mg/kg
- anti-amnesic dose (male BALB/c mice [7]; scopolamine model): 0.05 mg/kg
- signs of toxicity (male adult SHK mice): No signs of toxicity
- toxic effects (Wistar rats; 5 mg/kg PO daily): severe hepatotoxic and moderate cardiotoxic effects
- toxic effects (Wistar rats; 0.25 and 0.5 mg/kg PO daily): substantially less noticeable
- IC50 (hKv4.3-hKCh1P2.2 (Ito)): 14800 nM
- inhibition at 31.6 µM (hKv4.3-hKCh1P2.2 (Ito); read-out: % Inhibition at 31.6μM): 66%
- AUC ([8]; 2 mg): 0.0946 ± 0.0268 ng·h/mL
- Cmax ([8]; 2 mg): 0.00579 ± 0.0029 ng/mL
- half-life ([8]; 2 mg): 14.1 ± 10.2 h
- AUC ([8]; 4 mg): 0.211 ± 0.0862 ng·h/mL
- half-life ([8]; 4 mg): 8.15 ± 2.23 h
- AUC ([8]; 10 mg): 0.462 ± 0.207 ng·h/mL
- Cmax ([8]; 10 mg): 0.0537 ± 0.0318 ng/mL
- half-life ([8]; 10 mg): 10.2 ± 2.55 h
- AUC ([8]; 20 mg): 0.843 ± 0.333 ng·h/mL
- Cmax ([8]; 20 mg): 0.0841 ± 0.0462 ng/mL
- half-life ([8]; 20 mg): 8.18 ± 2.09 h
- Tmax ([8]; male): ~1 h
- half-life ([8]; male): 8 to 14 h
- Ki (5-HT2C receptor): 1.17 nM

— PMC4969713 (Journal of Alzheimer's Disease, 2016)
